Tn6 DDE FP – inhibitors of Tn6 peptide binding to human fibrin DD(E) | P02675 | inhibition, % at 8.3 µM | Fibrin DD(E) TRITC-Tn6 fluorescence polarization displacement | 0.21% of 370,000 active;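 active = inhibition above a per-campaign cutoff: mean of compounds within control limits plus 3 SD, cut at about 15% in these data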;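 also: 0% = median of all compound wells on the plate and 100% = blocking peptide control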
PKA-R1A activ – activators of PKA-R1A complex; P00514+P68181; PKA-R1A dissociation, Cy5-IP20 fluorescence polarization; scaled: DMSO 0%, 113 µM cGMP 100%; activation, % at 11.4 µM; 0.083% of 340,000 active;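 active = percent activation above the mean of all tested compounds plus 3 SD, cut at about 19% in these data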;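 also: higher means more PKAc released from R1A so a rise in polarization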
Neddyl block – blocks human cullin neddylation; 0.58% of 360,000 active; inhibition, % at 25 µM; P61081+Q13564; TR-FRET cullin neddylation, biochemical; in the data active = inhibition above about 36%
Target sequence (P61081 whole entry, looked up): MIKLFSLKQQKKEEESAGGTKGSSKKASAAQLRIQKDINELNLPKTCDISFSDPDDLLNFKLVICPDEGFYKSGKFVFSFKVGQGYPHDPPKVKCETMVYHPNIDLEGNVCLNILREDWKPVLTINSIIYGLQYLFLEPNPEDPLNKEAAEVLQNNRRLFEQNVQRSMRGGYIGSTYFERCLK
Target sequence (Q13564 whole entry, looked up): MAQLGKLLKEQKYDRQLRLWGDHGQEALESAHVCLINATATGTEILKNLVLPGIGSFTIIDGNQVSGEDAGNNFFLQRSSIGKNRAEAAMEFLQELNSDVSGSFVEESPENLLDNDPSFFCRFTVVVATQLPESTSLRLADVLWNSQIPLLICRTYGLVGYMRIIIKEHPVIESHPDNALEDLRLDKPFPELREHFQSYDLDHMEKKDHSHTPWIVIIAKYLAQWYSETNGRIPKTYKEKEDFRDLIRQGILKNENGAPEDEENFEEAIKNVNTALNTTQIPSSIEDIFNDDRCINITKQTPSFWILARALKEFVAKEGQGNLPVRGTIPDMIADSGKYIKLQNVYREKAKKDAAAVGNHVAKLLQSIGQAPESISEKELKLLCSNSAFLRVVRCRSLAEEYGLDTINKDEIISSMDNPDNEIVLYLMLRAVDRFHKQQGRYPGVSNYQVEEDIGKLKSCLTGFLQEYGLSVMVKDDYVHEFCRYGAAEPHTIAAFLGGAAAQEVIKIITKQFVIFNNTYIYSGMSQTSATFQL
Tn7 DDE FP – inhibitors of Tn7 peptide binding to human fibrin DD(E). FP displacement of FITC-Tn7 peptide from fibrin DD(E); 0% = median of compound wells per plate. inhibition, % at 8.3 µM. 0.13% of 370,000 active;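 active = inhibition above the mean of compounds falling within the control limits plus 3 SD of them, cut at about 14% in these data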;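 also: 0% = plate median of compound wells and 100% = 10 µM Aha-Tn7 peptide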
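Measure: % inhibition scaled between sample-field median and high-control FP; Test system: human fibrin DD(E); Quantity: 2 µM final DD(E) protein; Doses: one dose, 8.3 µM nominal; Schedule: compound with protein 10 min, then 3 h after probe, room temperature; Detection: fluorescence polarization; Medium: Tris buffer with calcium and detergent, pH 7.8.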
PKA-R2B activ – activators of human PKA-R2B complex | activation, % at 11.4 µM | PKA-R2B holoenzyme dissociation, Cy5-IP20 fluorescence polarization; R2B truncated from residue 108, S112A mutant; 0% DMSO only, 100% 113 µM cGMP | AID 504700 | 0.079% of 340,000 active;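 active = activation above a cutoff set at the mean over all compounds plus 3 SD, cut at about 18% in these data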;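 also: higher means more holoenzyme dissociation and a rise in polarization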
DDE Tn7 confirm – confirmation of inhibitors of Tn7 binding to human fibrin DD(E) | shares compounds with Tn7 DDE FP | FP displacement of TRITC-Tn7 peptide from DD(E); 0% set at plate's compound-well median | inhibition, % at 8.3 µM | 5% of 460 active;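 active = inhibition above the campaign cutoff, the mean of compounds within control limits plus 3 SD, cut at about 14% in these data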;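 also: 100% = median FP of high control wells holding Aha-Tn7 inhibitor peptide; displacers lower polarization since freed probe rises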
Tn7 DDE ctr – counter-screen for inhibitors of Tn7 peptide binding to fibrin DD(E) | TRITC-Tn7 probe displacement, fluorescence polarization | shares compounds with Tn7 DDE FP | 3% of 460 active | inhibition, % at 8.3 µM;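 active = inhibition above the cutoff, the mean of compounds lying between the control bounds plus 3 SD of those compounds, cut at about 17% in these data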;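 also: 0% = median of compound sample wells and 100% = excess unlabeled Aha-Tn7 peptide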
DDE Tn6 FP ctr – counter-screen hit for Tn6 peptide-fibrin DD(E) binding disruption; shares compounds with Tn6 DDE FP; 2% of 680 active; AID 720621; inhibition, % at 8.3 µM; TRITC-Tn6 fluorescence polarization displacement; 0% = median of compound wells, not DMSO;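 active = inhibition above the mean of test compounds lying between the control limits plus 3 SD of those, cut at about 14% in these data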;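 also: 0% = median of compound wells and 100% = wells with Aha-Tn7 blocking peptide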
DDE Tn6 confirm – confirmation of inhibitors of Tn6 binding to human fibrin DD(E); inhibition, % at 8.3 µM; FP displacement of TRITC-Tn6 peptide from DD(E); 0% = per-plate median of test wells; 10% of 680 active; AID 720631; shares compounds with Tn6 DDE FP;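 active = inhibition above the mean of compounds lying within the control limits plus 3 SD, cut at about 16% in these data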;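 also: 100% = high control wells holding a competing inhibitor peptide at 10 µM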
Active calls of the source: *. Shown are actives, neighbours in structure and some others; about 1% of the full set was active somewhere.

Results for COC(=O)CC1(CC(=O)OC)C(=O)NC(=O)NC1=O ?
Tn6 DDE FP: 18*; PKA-R1A activ: -4; Neddyl block: -2; Tn7 DDE FP: -1; PKA-R2B activ: -14; DDE Tn6 FP ctr: -5; DDE Tn6 confirm: -13

What do the screens show for `COC(=O)C1=C(c2c(C)noc2C)C[C@@H]2CC[C@H]1N2C(=O)NC(C)C`?
Tn6 DDE FP: 9; PKA-R1A activ: 4; Neddyl block: 0; Tn7 DDE FP: 0; PKA-R2B activ: -5

Results for Cn1c(O)c(/C=N/NC(=O)c2ccncc2)c(=O)[nH]c1=S ?
Tn6 DDE FP: -7; Neddyl block: 33; Tn7 DDE FP: -2

How did CC(C)C(C(=O)NC(C)(C)C)N1C(=O)CN=C(c2ccccc2)c2ccccc21 (stereo unspecified) do in these assays?
Tn6 DDE FP: -1; Tn7 DDE FP: -2

What do the screens show for `CCN1/C(=C/C=C/C2=[N+](CC)c3ccccc3C2(C)C)C(C)(C)c2ccccc21`?
Tn6 DDE FP: active; PKA-R1A activ: 1; Neddyl block: -37; Tn7 DDE FP: -92; PKA-R2B activ: -12; DDE Tn6 FP ctr: -132; DDE Tn6 confirm: 93*

Results for COC(=O)C(O)(c1ccc(N=Cc2ccccc2O)c(C)c1)C(F)(F)F (stereo unspecified) ?
Tn6 DDE FP: 4; PKA-R1A activ: 1; Neddyl block: 4; Tn7 DDE FP: 16*; PKA-R2B activ: -4; DDE Tn7 confirm: -1; Tn7 DDE ctr: -3

Results for Cc1ccc2cc(C=C(C#N)C#N)c(Cl)nc2c1 ?
Tn6 DDE FP: 2; PKA-R1A activ: -1; Neddyl block: 9; Tn7 DDE FP: 15*; PKA-R2B activ: 6; DDE Tn7 confirm: 10; Tn7 DDE ctr: 5

What do the screens show for `C=CCN(CC#CCO)Cc1ccc(OC)cc1OC`?
Tn6 DDE FP: 1; Tn7 DDE FP: 1

Results for CC[C@@H](CO)NC(=O)[C@@H]1C=C2c3cccc4[nH]cc(c34)C[C@H]2N(C)C1 ?
Tn6 DDE FP: 1; PKA-R1A activ: -4; Neddyl block: 45*; Tn7 DDE FP: 16*; PKA-R2B activ: 0; DDE Tn7 confirm: -1; Tn7 DDE ctr: -1

Results for ClCCNc1nc2ccc(Cl)cc2[nH]1 ?
Tn6 DDE FP: 3; PKA-R1A activ: -4; Neddyl block: 2; Tn7 DDE FP: 14*; PKA-R2B activ: -15; DDE Tn7 confirm: -6; Tn7 DDE ctr: -8

What do the screens show for `COP(=O)(OC)C(C)NC(=O)OCc1ccccc1` (stereo unspecified)?
Tn6 DDE FP: 1; Tn7 DDE FP: -1

How did COC(=O)C(O)(c1ccc(NC(=O)c2cccs2)c(C)c1)C(F)(F)F (stereo unspecified) do in these assays?
Tn6 DDE FP: -5; PKA-R1A activ: 1; Neddyl block: 1; Tn7 DDE FP: 4; PKA-R2B activ: 4

What do the screens show for `O=C(NCCN1CCC2(CC1)C(=O)NCN2c1ccccc1)c1ccc(Cl)cc1`?
Tn6 DDE FP: 0; Tn7 DDE FP: 6

Results for COC(=O)C1=C[C@H]([C@@H](C)[C@H](OC)c2ccccc2Br)[C@@H]2[C@H]1c1ccccc1N2C ?
Tn6 DDE FP: -1; Tn7 DDE FP: -14

What do the screens show for `CCOC(=O)C(O)(c1ccc(NC(=O)NC2CCCCC2)cc1)C(F)(F)F` (stereo unspecified)?
Tn6 DDE FP: 17*; PKA-R1A activ: -14; Neddyl block: -3; Tn7 DDE FP: 5; PKA-R2B activ: 1; DDE Tn6 FP ctr: 4; DDE Tn6 confirm: -8

What do the screens show for `Cc1cccc(-n2c(O)c(C=NCCN3CCNCC3)c(=O)[nH]c2=S)c1`?
Tn6 DDE FP: 16*; PKA-R1A activ: 0; Neddyl block: -5; Tn7 DDE FP: -2; PKA-R2B activ: -12; DDE Tn6 FP ctr: -2; DDE Tn6 confirm: -4

What do the screens show for `Cc1ccc2c(c1)[C@@H]1CN(C)CC[C@@H]1N2C(=O)Nc1cccc(C(F)(F)F)c1`?
Tn6 DDE FP: 17*; PKA-R1A activ: 9; Neddyl block: -2; Tn7 DDE FP: 6; PKA-R2B activ: -2; DDE Tn6 FP ctr: 1; DDE Tn6 confirm: -2

How did C[n+]1c2ccccc2nc2ccc(NCCO)cc21 do in these assays?
Tn6 DDE FP: active; PKA-R1A activ: -1; Neddyl block: -63; Tn7 DDE FP: -1; PKA-R2B activ: -4; DDE Tn6 FP ctr: 1; DDE Tn6 confirm: 122*

How did C[N+]1=C(N)NC2=C3CCCCC3ONC2C1 (stereo unspecified) do in these assays?
Tn6 DDE FP: 6; Tn7 DDE FP: 2

Results for CNc1ccc2nc3ccccc3[n+](C)c2c1 ?
Tn6 DDE FP: active; PKA-R1A activ: 1; Neddyl block: -69; Tn7 DDE FP: -1; PKA-R2B activ: -4; DDE Tn6 FP ctr: -8; DDE Tn6 confirm: 94*

Results for CCCCn1c(O)c(C(CC)=Nc2ccc(C(=O)O)cc2)c(=O)[nH]c1=O ?
Tn6 DDE FP: 3; PKA-R1A activ: 1; Neddyl block: 0; Tn7 DDE FP: 15*; PKA-R2B activ: 7; DDE Tn7 confirm: 4; Tn7 DDE ctr: 2

Results for CN(C)c1ccc(/C=C/C=C2/C(=O)NC(=O)N(c3ccccc3)C2=O)cc1 ?
Tn6 DDE FP: 23*; PKA-R1A activ: -3; Neddyl block: -17; Tn7 DDE FP: 2; PKA-R2B activ: -3; DDE Tn6 FP ctr: 10; DDE Tn6 confirm: 40*

How did N#CCC[C@@H]1CC[C@]2(CCCN(Cc3ccccn3)C2)O1 do in these assays?
Tn6 DDE FP: -3; Tn7 DDE FP: -5

How did CN1/C(=C\C=C2C(=O)NC(=O)NC2=O)C(C)(C)c2ccccc21 do in these assays?
Tn6 DDE FP: 5; PKA-R1A activ: 0; Neddyl block: -142; Tn7 DDE FP: -29; PKA-R2B activ: 5

What do the screens show for `COc1ccc(/C=N\N=C(N)N)cc1`?
Tn6 DDE FP: -2; PKA-R1A activ: 8; Neddyl block: -24; Tn7 DDE FP: 1; PKA-R2B activ: 1

How did CC(C)(C)NC(=O)C1CN=C(c2ccccc2)c2cc(Cl)ccc2N1C(=O)C1CCC1 (stereo unspecified) do in these assays?
Tn6 DDE FP: 1; Tn7 DDE FP: 2

Screening results: PubChem, several laboratories
